Results reported in ChEMBL document CHEMBL1147479, “Synthesis and biological evaluation of benzimidazole-4,7-diones that inhibit vascular smooth muscle cell proliferation” (Bioorg Med Chem Lett, 2004).
pIC50: −log10 of the molar value.

Organism: Rattus norvegicus
Assay: Inhibitory activity against the PDGF-induced proliferation of rat aortic smooth muscle cell (RAoSMC)
Assay type: functional, organism-based
Outline: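 Smooth muscle cells isolated from rat thoracic aorta, kept in DMEM with 10% FBS. Seeded in triplicate at 1×10³ cells/well and grown 24 h, then starved in 0.2% FBS for 72 h. Treated for 48 h in DMEM with PDGF (5 ng/mL) and 5% FBS. Proliferation read by WST-1 uptake (colorimetric); IC50 derived by comparison with mycophenolic acid standard.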

Question: How did the pIC50 turn out when `O=C1C(Cl)=C(Nc2ccccc2)C(=O)c2[nH]cnc21` was run?
Answer: 5.26

Question: `O=C1C(Cl)=C(Nc2cccc(Br)c2)C(=O)c2[nH]cnc21` was tested. Which pIC50 did it give?
Answer: 5.80

Question: How did the pIC50 turn out when `O=C1C(Br)=C(Nc2ccc(F)cc2)C(=O)c2[nH]cnc21` was run?
Answer: 6.00

Question: `O=C1C(Br)=C(Nc2cccc(I)c2)C(=O)c2[nH]cnc21` was tested. Which pIC50 did it give?
Answer: 5.60

Question: With `Cc1nc2c([nH]1)C(=O)/C(=N/c1ccc(F)c(F)c1F)C(Cl)=C2O` as the compound, how does the pIC50 read?
Answer: 5.96

Question: `COc1ccc(OC)c2[nH]cnc12` was tested. Which pIC50 did it give?
Answer: < 4.00

Question: `Cc1nc2c([nH]1)C(=O)/C(=N/c1ccccc1)C(Cl)=C2O` was tested. Which pIC50 did it give?
Answer: 6.10

Question: `Cc1ccc(NC2=C(Br)C(=O)c3nc[nH]c3C2=O)cc1` was tested. Which pIC50 did it give?
Answer: 6.00

Question: With `Cc1nc2c([nH]1)C(=O)/C(=N/c1cccc(Br)c1)C(Cl)=C2O` as the compound, how does the pIC50 read?
Answer: 6.00

Question: `Cc1nc2c([nH]1)C(=O)/C(=N/c1ccc(F)cc1)C(Cl)=C2O` was tested. Which pIC50 did it give?
Answer: 5.52

Question: How did the pIC50 turn out when `O=C1C(Cl)=C(Nc2ccccc2)C(=O)c2[nH]c(C(F)(F)F)nc21` was run?
Answer: 4.30

Question: With `Cc1nc2c([nH]1)C(=O)/C(=N/c1cccc(Cl)c1)C(Cl)=C2O` as the compound, how does the pIC50 read?
Answer: 6.05

Question: `O=C1C(Cl)=C(Nc2cccc(Cl)c2)C(=O)c2[nH]cnc21` was tested. Which pIC50 did it give?
Answer: 5.85

Question: `O=C1C(Cl)=C(Nc2cccc(I)c2)C(=O)c2[nH]cnc21` was tested. Which pIC50 did it give?
Answer: 5.89

Question: How did the pIC50 turn out when `O=C1C(Br)=C(Nc2ccc(Cl)cc2)C(=O)c2[nH]cnc21` was run?
Answer: 5.40

Question: `O=C1C(Br)=C(Nc2ccccc2)C(=O)c2[nH]cnc21` was tested. Which pIC50 did it give?
Answer: 5.96

Question: With `O=C1C(Cl)=C(Nc2ccc(I)cc2)C(=O)c2[nH]c(C(F)(F)F)nc21` as the compound, how does the pIC50 read?
Answer: 4.60

Question: How did the pIC50 turn out when `O=C1C(Cl)=C(Nc2ccc(Cl)cc2)C(=O)c2[nH]c(C(F)(F)F)nc21` was run?
Answer: 4.82

Question: How did the pIC50 turn out when `Cc1ccc(NC2=C(Cl)C(=O)c3nc(C(F)(F)F)[nH]c3C2=O)cc1` was run?
Answer: 4.40

Question: With `COc1ccc(OC)c2[nH]c(C)nc12` as the compound, how does the pIC50 read?
Answer: < 4.00

Question: `O=C1C(Cl)=C(Nc2ccc(I)cc2)C(=O)c2[nH]cnc21` was tested. Which pIC50 did it give?
Answer: 5.89

Question: With `O=C1C(Cl)=C(Nc2ccc(F)cc2)C(=O)c2[nH]c(C(F)(F)F)nc21` as the compound, how does the pIC50 read?
Answer: 4.92

Question: With `Cc1nc2c([nH]1)C(=O)/C(=N/c1ccc(I)cc1)C(Cl)=C2O` as the compound, how does the pIC50 read?
Answer: 6.00

Question: `O=C1C(Cl)=C(Nc2ccc(F)cc2)C(=O)c2[nH]cnc21` was tested. Which pIC50 did it give?
Answer: 5.92

Question: `Cc1nc2c([nH]1)C(=O)/C(=N/c1ccc(F)cc1F)C(Cl)=C2O` was tested. Which pIC50 did it give?
Answer: 5.92

Question: With `Cc1ccc(NC2=C(Cl)C(=O)c3nc[nH]c3C2=O)cc1` as the compound, how does the pIC50 read?
Answer: 5.85

Question: How did the pIC50 turn out when `O=C1C(Cl)=C(Nc2ccc(C(F)(F)F)cc2)C(=O)c2[nH]cnc21` was run?
Answer: 5.60

Question: `O=C1C(Cl)=C(Nc2ccc(C(F)(F)F)cc2)C(=O)c2[nH]c(C(F)(F)F)nc21` was tested. Which pIC50 did it give?
Answer: 4.70

Question: With `Cc1ccc(NC2=C(Cl)C(=O)c3nc(C)[nH]c3C2=O)cc1` as the compound, how does the pIC50 read?
Answer: 6.10

Question: With `Cc1nc2c([nH]1)C(=O)/C(=N/c1ccc(Cl)cc1)C(Cl)=C2O` as the compound, how does the pIC50 read?
Answer: 5.55

Question: How did the pIC50 turn out when `O=C1C(Cl)=C(Nc2ccc(F)c(F)c2)C(=O)c2[nH]cnc21` was run?
Answer: 5.96

Question: How did the pIC50 turn out when `Cc1nc2c([nH]1)C(=O)/C(=N/c1ccc(Cl)cc1Cl)C(Cl)=C2O` was run?
Answer: 6.10

Question: With `O=C1C(Br)=C(Nc2ccc(C(F)(F)F)cc2)C(=O)c2[nH]cnc21` as the compound, how does the pIC50 read?
Answer: 5.51

Question: With `Cc1nc2c([nH]1)C(=O)/C(=N/c1cccc(Cl)c1Cl)C(Cl)=C2O` as the compound, how does the pIC50 read?
Answer: 6.22

Question: `Cc1nc2c([nH]1)C(=O)/C(=N/c1ccc(C(F)(F)F)cc1)C(Cl)=C2O` was tested. Which pIC50 did it give?
Answer: 6.22

Question: How did the pIC50 turn out when `COc1c(C)c2c(c(O)c1C/C=C(\C)CCC(=O)O)C(=O)OC2` [MYCOPHENOLIC ACID] was run?
Answer: 6.00
